Test results reported in ChEMBL document CHEMBL4765226, “Identification of a Human Toll-Like Receptor (TLR) 8-Specific Agonist and a Functional Pan-TLR Inhibitor in 2-Aminoimidazoles” (J Med Chem, 2016).
The source made the active and inactive calls. The rule behind the calls is not given here.

How the values were obtained:
Format in all cases: cell-based
[1] = target: T1, Toll-like receptor 7 (Homo sapiens) (UniProt Q9NYK1); test: Agonist activity at human TLR7 stably expressed in HEK293 cells cotransfected with secreted alkaline phosphatase assessed as induction of NFkappaB activation by quanti-blue SEAP reporter gene based spectrophotometric method
T1 sequence (whole entry): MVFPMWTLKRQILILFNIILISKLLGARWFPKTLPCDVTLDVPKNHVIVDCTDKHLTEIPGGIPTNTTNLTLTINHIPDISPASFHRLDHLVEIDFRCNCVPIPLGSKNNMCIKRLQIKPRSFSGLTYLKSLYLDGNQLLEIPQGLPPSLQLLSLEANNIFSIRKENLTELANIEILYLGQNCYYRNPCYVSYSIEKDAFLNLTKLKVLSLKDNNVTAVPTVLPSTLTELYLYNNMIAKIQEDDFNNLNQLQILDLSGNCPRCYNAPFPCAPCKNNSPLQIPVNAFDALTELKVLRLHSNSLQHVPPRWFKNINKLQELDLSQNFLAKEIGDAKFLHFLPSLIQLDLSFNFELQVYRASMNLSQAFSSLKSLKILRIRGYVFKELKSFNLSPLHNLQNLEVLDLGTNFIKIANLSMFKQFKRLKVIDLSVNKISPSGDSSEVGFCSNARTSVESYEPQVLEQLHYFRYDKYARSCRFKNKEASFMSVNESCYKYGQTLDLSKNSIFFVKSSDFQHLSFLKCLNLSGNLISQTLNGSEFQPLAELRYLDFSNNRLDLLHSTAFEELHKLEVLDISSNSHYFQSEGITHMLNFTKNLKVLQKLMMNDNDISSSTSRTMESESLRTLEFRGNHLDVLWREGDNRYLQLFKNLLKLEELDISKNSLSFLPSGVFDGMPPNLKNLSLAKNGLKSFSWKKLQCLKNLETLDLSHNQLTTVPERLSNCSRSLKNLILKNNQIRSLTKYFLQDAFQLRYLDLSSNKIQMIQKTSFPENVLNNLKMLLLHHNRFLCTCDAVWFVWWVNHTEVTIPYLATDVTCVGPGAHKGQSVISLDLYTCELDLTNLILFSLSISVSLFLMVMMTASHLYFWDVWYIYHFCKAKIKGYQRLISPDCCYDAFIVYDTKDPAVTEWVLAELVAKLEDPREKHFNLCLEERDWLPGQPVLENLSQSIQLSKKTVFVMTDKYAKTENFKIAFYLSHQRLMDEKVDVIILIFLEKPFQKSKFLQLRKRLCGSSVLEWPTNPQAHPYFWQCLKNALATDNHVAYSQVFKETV
Outline: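 HEK293 cells stably co-transfected with the matching human TLR (2, 3, 4, 5, 7, 8 or 9) and NF-κB/AP-1-driven secreted alkaline phosphatase were kept in selection medium. About 10^5 cells/ml were incubated with graded concentrations of stimulus. sAP was read at 620 nm with a chromogen in detection medium. EC50 came from four-parameter logistic fits on quadruplicates.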

[2] = target: T2, Toll-like receptor 8 (Homo sapiens) (UniProt Q9NR97); test: Antagonist activity at human TLR8 stably expressed in HEK293 cells cotransfected with secreted alkaline phosphatase assessed as inhibition of compound 1f-induced NFkappaB activation by measuring reduction in SEAP level by quanti-blue SEAP reporter gene based spectrophotometric method; conditions: filed as antagonist
T2 sequence (whole entry): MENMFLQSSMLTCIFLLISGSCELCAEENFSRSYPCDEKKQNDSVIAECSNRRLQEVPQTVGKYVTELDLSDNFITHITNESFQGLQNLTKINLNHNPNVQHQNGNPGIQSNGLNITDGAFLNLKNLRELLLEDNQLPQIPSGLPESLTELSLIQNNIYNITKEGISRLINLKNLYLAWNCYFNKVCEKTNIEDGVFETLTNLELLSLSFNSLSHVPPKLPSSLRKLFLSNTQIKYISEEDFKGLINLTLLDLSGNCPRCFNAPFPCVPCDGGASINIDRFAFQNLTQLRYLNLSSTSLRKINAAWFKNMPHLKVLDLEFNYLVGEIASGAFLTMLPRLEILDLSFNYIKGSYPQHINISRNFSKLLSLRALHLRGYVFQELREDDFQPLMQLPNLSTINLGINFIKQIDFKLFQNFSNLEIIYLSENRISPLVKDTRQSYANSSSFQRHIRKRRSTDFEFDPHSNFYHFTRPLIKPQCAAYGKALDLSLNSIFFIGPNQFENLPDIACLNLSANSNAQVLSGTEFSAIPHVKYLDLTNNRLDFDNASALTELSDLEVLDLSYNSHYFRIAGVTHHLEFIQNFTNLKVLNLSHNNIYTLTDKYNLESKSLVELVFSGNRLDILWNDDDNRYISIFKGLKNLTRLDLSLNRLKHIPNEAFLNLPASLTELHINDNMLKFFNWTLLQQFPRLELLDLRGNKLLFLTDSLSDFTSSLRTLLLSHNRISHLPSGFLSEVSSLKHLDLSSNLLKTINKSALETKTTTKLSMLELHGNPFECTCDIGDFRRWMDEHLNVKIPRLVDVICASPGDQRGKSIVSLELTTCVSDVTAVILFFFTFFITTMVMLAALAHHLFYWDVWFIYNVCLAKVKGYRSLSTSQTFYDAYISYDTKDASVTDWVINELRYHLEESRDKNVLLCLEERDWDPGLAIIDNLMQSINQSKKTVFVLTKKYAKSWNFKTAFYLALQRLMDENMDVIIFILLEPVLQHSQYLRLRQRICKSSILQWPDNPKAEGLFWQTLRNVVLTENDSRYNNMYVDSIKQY
Outline: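 Human TLR8/sAP HEK293 reporter cells were stimulated with 1f at 5 µg/mL in the presence of graded inhibitor concentrations. Reduction of secreted alkaline phosphatase was read spectrophotometrically at 620 nm.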

[3] = target: T2, Toll-like receptor 8 (Homo sapiens); test: Agonist activity at TLR8 in human PBMC cells assessed as induction of IL-6 production incubated for 16 hrs by immunoassay; conditions: filed as agonist
Outline: (§1)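 Fresh human PBMCs isolated from venous blood, plated at 10^5 cells in 100 µL per well and stimulated for 16 h with graded concentrations of compound. Supernatants were collected by centrifugation and assayed in duplicate with a multiplexed cytokine/chemokine magnetic bead array.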

[4] = target: T2, Toll-like receptor 8 (Homo sapiens); test: Agonist activity at TLR8 in human PBMC cells assessed as induction of IFNgamma production incubated for 16 hrs by immunoassay; conditions: filed as agonist; outline: as §1
[5] = target: T2, Toll-like receptor 8 (Homo sapiens); test: Agonist activity at TLR8 in human PBMC cells assessed as induction of MCP1 production incubated for 16 hrs by immunoassay; conditions: filed as agonist; outline: as §1
[6] = target: T2, Toll-like receptor 8 (Homo sapiens); test: Agonist activity at TLR8 in human monocytes assessed as induction of NF-kappaB phosphorylation at p65 subunit measured after 15 mins in presence of 10% FBS by Alexa fluor 647 dye based flow cytometry analysis; conditions: Monocyte, in the assay text read “PE-Cy7 dye” for “Alexa fluor 647 dye”
Outline: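 Whole human blood with anticoagulant was added to serial compound dilutions in RPMI with 10% FBS and held at 37 °C for 15 min. Samples were lysed and fixed three times, permeabilized in ice-cold methanol for 30 min, then stained on ice for 60 min with anti-NF-κB p65-PECy7, p38MAPK-PE and ERK1/2-AlexaFluor 647. Flow cytometry acquired 100,000 gated events; monocytes and polymorphonuclear cells were gated.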

SMILES	Activity [1]	further results
CCCCCn1cc(-c2c(C)cccc2C)nc1N	inactive	–
CCCCCn1c(-c2ccccc2)cnc1N.Cl	inactive	inhibition [2]: Dose-dependent effect
CCCCCn1cc(-c2ccc(OC)cc2)nc1N	inactive	–
CCCCCn1cc(-c2cccc(C)c2OC)nc1N	inactive	–
CCCCCn1cc(-c2ccc(Cl)cc2)nc1N	inactive	–
CCCCCn1cc(-c2cccc(C(F)(F)F)c2)nc1N	inactive	–
CCCCCn1cc(-c2ccccc2OCc2ccccc2)nc1N.Cl	inactive	inhibition [2]: Dose-dependent effect
CCCCCn1cc(-c2ccc3ccccc3c2)nc1N	inactive	–
CCCCCn1cc(-c2cccc(Cl)c2)nc1N	inactive	–
CCCCCn1cc(-c2cccc(C)c2C)nc1N	inactive	–
CCCCCn1cc(-c2ccc(F)cc2)nc1N	inactive	Activity [3]: Active; Activity [4]: Active; Activity [5]: Active; Activity [6]: inactive
CCCCCn1cc(-c2ccc(C(N)=O)cc2)nc1N	inactive	–
CCCCCn1cc(-c2cc(OC)c(OC)c(OC)c2)nc1N	inactive	–
CCCCCn1c(N)nc(-c2ccccc2)c1-c1ccccc1	inactive	–
CCCCCn1cc(-c2ccc(F)cc2C)nc1N	inactive	–
CCCCCn1cc(-c2ccc(C(F)(F)F)cc2)nc1N	inactive	–
CCCCCn1cc(-c2ccc(C(=O)OC)cc2)nc1N	inactive	–
CCCCCn1cc(-c2ccccc2C(=O)OC)nc1N	inactive	–
CCCCCn1cc(-c2cccnc2)nc1N	inactive	–
CCCCCn1cc(-c2cc(C)ccc2C)nc1N	inactive	–
CCCCCn1cc(-c2c(C)noc2C)nc1N	inactive	–
CCCCCn1cc(-c2ccccc2O)nc1N	inactive	–

SMILES	Activity [1]	further results
CCCCCn1cc(-c2ccccc2CO)nc1N	inactive	–
CCCCCn1cc(CCc2ccccc2)nc1N	inactive	–
CCCCCn1cc(Cc2ccccc2)nc1N	inactive	–
CCCCCn1cc(-c2ccc(-c3ccccc3)cc2)nc1N	inactive	–
CCCCCn1cc(-c2ccc(C)cc2)nc1N	inactive	–
CCCCCn1cc(-c2ccccc2C)nc1N	inactive	–
CCCCCn1cc(-c2ccccc2)nc1N	inactive	Activity [3]: Active; Activity [4]: Active; Activity [5]: Active; Activity [6]: inactive
CCCCCn1cc(-c2ccccc2CC)nc1N	inactive	–
CCCCCn1cc(-c2ccc(C)cc2C)nc1N	inactive	–
CCCCCn1cc(-c2ccccc2F)nc1N	inactive	–
CCCCCn1cc(-c2cccc(C)c2)nc1N	inactive	–
CCCCCn1ccnc1N	inactive	–
CCCCCn1cc(-c2ccccc2C(F)(F)F)nc1N	inactive	–
CCCCCn1cc(-c2ccccc2Cl)nc1N	inactive	–
CCCCCn1cc(-c2cccc3ccccc23)nc1N	inactive	–
CCCCCn1cc(-c2cccc(OC)c2OC)nc1N	inactive	–
CCCCCn1cc(-c2ccccc2OC)nc1N	inactive	–
CCCCCn1cc(-c2cccc(OC)c2)nc1N	inactive	–
CCCCCn1cc(-c2cccc(F)c2)nc1N	inactive	–
CCCCCn1cc(-c2ccc(N)cc2)nc1N	inactive	–
CCCCCn1cc(-c2ccc(OC)cc2C)nc1N	inactive	–
